esBAF inh = Bmi1 luciferase reporter increase in mESCs, primary screen, esBAF inhibitor project, mouse ES cells, Bmi1 luciferase knock-in, single point | 24 h; 100% = twice the neutral-well signal | reporter increase, % at 12.5 µM | hit rate 2% among 350,000; in the data active = activation above about 40%;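 also: 0% = median of the plate's neutral control wells and 100% = double that signal; a rise in the Bmi1 reporter signal indicates esBAF inhibition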
ASAP1 inh = inhibitors of human ASAP1 ArfGAP activity, primary screen, biochemical, fluorescence polarization | inhibition, % at 16.5 µM | hit rate 0.19% among 360,000 | ASAP1-stimulated ARF1 GTP hydrolysis, GDP FP detection | Arf-GAP with SH3 domain, ANK repeat and PH domain-containing protein 1 (Homo sapiens), …; in the data active = inhibition above about 25%;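 also: 0% = vehicle with enzyme and substrate and 100% = no enzyme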
ARFGAP1 inh = inhibitors of rat ARFGAP1 GAP activity, primary screen, biochemical, fluorescence polarization, GDP tracer | ADP-ribosylation factor GTPase-activating protein 1 (Rattus norvegicus), Q62848 | Arfgap1-stimulated ARF1 GTP hydrolysis, GDP FP detection | inhibition, % at 16.5 µM | hit rate 0.26% among 360,000;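 active = inhibition above a per-plate limit, mean inhibition of low control wells plus 3 SD, cut at about 25% in these data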;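 also: 0% = DMSO wells with enzyme and 100% = wells lacking Arfgap1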
Target sequence (Q62848 1-136 limits assumed): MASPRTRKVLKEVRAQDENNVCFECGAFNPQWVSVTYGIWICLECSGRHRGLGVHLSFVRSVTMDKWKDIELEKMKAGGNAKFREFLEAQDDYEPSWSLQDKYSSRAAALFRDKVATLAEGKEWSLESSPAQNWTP
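Material: truncated rat Arfgap1 GAP domain; Incubation: compound-enzyme preincubation 20 min, reaction 120 min, detection 60 min, 25 °C; Read-out: percent inhibition of Arfgap1-stimulated GTP hydrolysis; Technique: FP, GDP Alexa 633 tracer displaced from anti-GDP antibody, 620/688 nm; Controls: No-Arfgap1 wells (100%) versus DMSO full-reaction wells (0%); Replication: single well per compound.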
SMARCA2 act = SMARCA2 (BRM) function activators, primary screen, cell-based, luminescence, high throughput; AID 652017, 2013; hit rate 1% among 370,000; activation, % at 9.1 µM; MG213 cells, MMTV-luciferase reporter, dexamethasone, overnight; in the data active = activation above about 7.8%;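 also: 0% = vehicle wells and 100% = reference activator wells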
ASAP1 inh confirm = ASAP1 GAP activity inhibitors, confirmation, biochemical, fluorescence polarization, human, triplicate | shares compounds with ASAP1 inh | ASAP1-stimulated Arf1 GTPase, GDP fluorescence polarization | inhibition, % at 16.5 µM | hit rate 37% among 620 | AID 624431, 2012;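 active = mean inhibition over triplicates exceeds the hit threshold derived for the earlier primary screening run, cut at about 25% in these data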
ARFGAP1 inh conf = ARFGAP1 inhibitor hit confirmation, biochemical, fluorescence polarization, triplicate; shares compounds with ARFGAP1 inh; ARFGAP1-stimulated ARF1 GTP hydrolysis, GDP tracer FP; inhibition, % at 16.5 µM; hit rate 30% among 890;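 active = average inhibition over triplicates above the hit cutoff set in the earlier primary screen, cut at about 25% in these data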;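 also: 0% = Arfgap1 plus ARF1-GTP with DMSO and 100% = wells lacking Arfgap1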
Target sequence (Q62848 whole entry, looked up): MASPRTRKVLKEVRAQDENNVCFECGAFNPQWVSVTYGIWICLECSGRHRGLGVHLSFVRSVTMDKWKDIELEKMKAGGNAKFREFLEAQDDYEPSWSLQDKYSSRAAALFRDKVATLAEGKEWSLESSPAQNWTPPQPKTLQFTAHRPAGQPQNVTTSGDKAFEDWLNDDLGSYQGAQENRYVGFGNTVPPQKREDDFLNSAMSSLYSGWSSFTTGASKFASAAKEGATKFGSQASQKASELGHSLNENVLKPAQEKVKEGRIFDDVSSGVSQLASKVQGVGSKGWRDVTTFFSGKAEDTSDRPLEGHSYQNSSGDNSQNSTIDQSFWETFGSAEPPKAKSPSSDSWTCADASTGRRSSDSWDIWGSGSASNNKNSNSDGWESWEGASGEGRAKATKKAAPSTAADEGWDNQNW
SMARCA2 conf = SMARCA2 (BRM) function activators, confirmation, cell-based, luminescence, triplicate. shares compounds with SMARCA2 act. MG213 cells, MMTV-luciferase with dexamethasone, overnight; MG213 cells expressing E1A, Rb sequestered; DMSO wells 0%, reference activator 100%. activation, % at 9.1 µM. hit rate 30% among 3,500;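 active = activation above its plate's cutoff, the mean activation of tested wells plus 3 SD, cut at about 7.9% in these data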
GAL4-VP16 Luc = GAL4-VP16 luciferase reporter activation, counter-screen for SMARCA2 (BRM) activator project, cell-based, pG5luc, luminescence, high throughput; shares compounds with SMARCA2 act; HEK293 GAL4-VP16 pG5luc reporter; scaled: DMSO wells 0%, SAHA wells 100%; activation, % at 9.1 µM; hit rate 41% among 3,500; AID 686939, 2013;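 active = activation above the solvent-only control well mean plus 3 SD, averaged across control plates, cut at about 5.2% in these data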
* marks the source's active call; other numbers are inactive results; . = no result given. Shown are actives, neighbours in structure and some others; about 2.6% of the full set was active somewhere.

SMILES | esBAF inh | ASAP1 inh | ARFGAP1 inh | SMARCA2 act | SMARCA2 conf | GAL4-VP16 Luc | others
O=c1[nH]c(=S)[nH]c(O)c1N=Nc1ccc(SC(F)F)cc1 | -37 | -6 | -3 | 11* | 12* | 10.0*
COCCCn1c(N)c(C(=O)NCCC(C)C)c2nc3ccccc3nc21 | -9 | 27* | 23 | -3 | . | . | ASAP1 inh confirm=9
CC=Cc1ccc2n(c1=O)C[C@H]1[C@H](CO)[C@@H](C(=O)OC)[C@@H]2N1S(=O)(=O)c1ccccc1C (mixture of isomers) | 2 | . | . | . | . | .
CCCN1[C@@H]2c3ccc(-c4ccc(OC)cc4)c(=O)n3C[C@H]1[C@H](CO)[C@H]2C(=O)OC | 5 | . | . | . | . | .
COC(=O)[C@H]1[C@H](CO)[C@H]2Cn3c(ccc(-c4ccc(F)cc4)c3=O)[C@@H]1N2Cc1cccnc1 | -5 | . | . | . | . | .
COc1ccc(NC(=S)NC(NC(=O)CF)C(Cl)(Cl)Cl)c([N+](=O)[O-])c1 (centres undefined) | -5 | 3 | 1 | -1 | . | .
O=C(c1ccccc1F)N1CCC2(CC1)OCCO2 | 1 | 15 | 1 | -2 | . | .
CN(C)P(=O)(C(Cl)=C(N1CCCCC1)N1CCCCC1)N(C)C | -5 | 6 | -2 | 19* | 39* | -2
COc1cc(C)c(CN2CC=C(c3ccc(F)cc3)CC2)cc1C | 9 | -1 | 3 | -2 | . | .
CN(C)c1ccc(/C=C/C=C/c2sc3ccccc3[n+]2C)cc1 | . | 80* | 92* | -8 | . | . | ASAP1 inh confirm=109*;ARFGAP1 inh conf=127*
CN(C)c1ccc(/C=C/c2cc[n+](C)c3ccccc23)cc1 | -59 | 44* | 37* | -9 | . | . | ASAP1 inh confirm=51*;ARFGAP1 inh conf=49*
CCOP(=O)(OCC)C(O)c1cccc([N+](=O)[O-])c1 (centres undefined) | . | 11 | 26* | 0 | . | . | ARFGAP1 inh conf=-1
Cc1cc2c(cc1C)NP(=S)(c1ccccc1)N2 | 39 | 6 | 8 | 9.3* | 6 | 8.3*
COC(=O)[C@H]1[C@H](CO)[C@H]2Cn3c(cccc3=O)[C@@H]1N2C(=O)C1CCCC1 | -8 | . | . | . | . | .
CCOCCCn1c(N)c(C(=O)Nc2sc3c(c2C(=O)OC)CCCC3)c2nc3ccccc3nc21 | 9 | 34* | 25* | -5 | . | . | ASAP1 inh confirm=14;ARFGAP1 inh conf=4
CCCNC(=O)[C@H]1[C@H](CO)[C@H]2Cn3c(cccc3=O)[C@@H]1N2CCC | -3 | . | . | . | . | .
OC12ONC(c3ccccn3)C1N1CCC2CC1 (centres undefined) | -7 | 7 | -6 | 10.0* | 2 | 1
COC(=O)[C@@H]1[C@@H](CO)[C@@H]2Cn3c(ccc(-c4ccccc4)c3=O)[C@H]1N2CC1CC1 | -1 | . | . | . | . | .
COC(=O)C(O)(c1ccc(NC(=O)NC2CCCCC2)cc1)C(F)(F)F (centres undefined) | 30 | -11 | 5 | 10* | 8 | 5.2*
NC(Cc1ccccc1)c1csc(Nc2ccccn2)n1 (centres undefined) | . | -2 | 0 | 13* | 8.2* | 0
O=C(c1cc(S(=O)(=O)N2CCCCC2)ccc1F)N1CCC2(CC1)OCCO2 | -5 | 9 | 5 | 8.1* | -5 | 0
O=C(Cc1ccccn1)N1CCCCN2[C@@H](CO)[C@H](c3ccc(Br)cc3)[C@@H]2C1 | -2 | . | . | . | . | .
O=C(Cc1cccnc1)N1CCCCN2[C@H](C1)[C@H](c1ccc(C#CC3CCCC3)cc1)[C@@H]2CO | 0 | . | . | . | . | .
COc1cc2c(cc1OC)-c1c(OC)c(OC)cc3c1C(C2)N(C)CC3 (centres undefined) | -7 | -3 | -7 | 3 | . | .
O=c1[nH]c(=S)[nH]c(O)c1N=Nc1ccc(S(=O)(=O)N2CCc3ccccc32)cc1 | . | -5 | -14 | 14* | 11* | -1
SMILES | esBAF inh | ASAP1 inh | ARFGAP1 inh | SMARCA2 act | SMARCA2 conf | GAL4-VP16 Luc | others
S=C(NCCc1ccccc1)N1Cc2ccc(Br)cc2-n2nncc2C1 | 9 | 2 | 26* | -6 | . | . | ARFGAP1 inh conf=5
CC[n+]1c(/C=C/C=C/c2ccc(N(C)C)cc2)sc2ccccc21 | . | 98* | 107* | -13 | . | . | ASAP1 inh confirm=123*;ARFGAP1 inh conf=159*
COC(=O)[C@H]1[C@H](CO)[C@H]2Cn3c(cccc3=O)[C@@H]1N2C(=O)C1CCC1 | 5 | . | . | . | . | .
CN1[C@H](CO)[C@H]2c3ccccc3NC[C@H]21 | -1 | . | . | . | . | .
Fc1cccc(F)c1-c1nc(-c2ccc(Cl)cc2)no1 | 64* | 17 | 4 | 8.2* | 13* | 3
CN(C)C(=O)Oc1cccc(-c2cn3cc(Cl)ccc3n2)c1 | 38 | 9 | 5 | 26* | 18* | 6.3*
COC(=O)[C@@H]1[C@@H](CO)[C@@H]2Cn3c(ccc(C4=CCCCC4)c3=O)[C@H]1N2C(=O)CC1CC1 | -1 | . | . | . | . | .
C/C=C/c1ccc([C@H]2[C@H]3CN(C(=O)Cc4ccncc4)CCCCN3[C@H]2CO)cc1 | -6 | . | . | . | . | .
CC=Cc1ccc2n(c1=O)C[C@@H]1[C@@H](CO)[C@H](C(=O)OC)[C@H]2N1S(=O)(=O)c1ccccc1C (mixture of isomers) | 1 | . | . | . | . | .
CC(=O)c1ccc2c(c1)C1C(Cl)C(Sc3ccccc3[N+](=O)[O-])CC1C(C(=O)O)N2 (centres undefined) | . | -1 | 0 | -4 | . | .
COC(=O)[C@@H]1[C@@H](CO)[C@@H]2Cn3c(ccc(C4=CCCC4)c3=O)[C@H]1N2Cc1ccccn1 | -4 | . | . | . | . | .
CC1CCCN(CC(=O)c2ccc(Cl)c(Cl)c2)C1 (centres undefined) | . | -1 | 7 | -1 | . | .
O=C(O)c1cccc2c1NC(C(=O)O)C1CC(Sc3ccccc3[N+](=O)[O-])C(Cl)C21 (centres undefined) | -4 | 59* | 35* | -2 | . | . | ASAP1 inh confirm=61*;ARFGAP1 inh conf=87*
COc1ccc(-c2nc3ccccc3c(=O)o2)cc1 | 50* | 1 | 3 | 9.8* | 8.7* | 7.4*
CN1CCN(Cc2cc(C(C)(C)C)c(O)c(C(C)(C)C)c2)CC1 | 2 | 7 | 26* | 0 | . | . | ARFGAP1 inh conf=6
Cc1ccccc1CN1Cc2cnnn2-c2ccccc2C1C#N (centres undefined) | 1 | -3 | -2 | 9.2* | -9 | -1
